# Experiments:
# [1] = system: Mycobacterium avium subsp. paratuberculosis; test: Antituberculosis activity against Mycobacterium paratuberculosis ATCC 19698 isolated from bovine assessed as lowest drug level producing inhibition at 10^6 CFU of inoculum by MGIT 960 susceptibility test; format: functional
# Method in brief: (§1)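 M. paratuberculosis ATCC 19698 at 10^6 CFU per MGIT ParaTB tube in duplicate, drugs at final 1.0–64.0 μg/ml, 37°C in MGIT 960. Inhibition is the lowest concentration whose time to detection exceeds the 1:100 diluted-inoculum solvent control. No detectable growth means the tube never signals positive through 56 days.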
# [2] = system: Mycobacterium avium subsp. paratuberculosis; test: Antituberculosis activity against Mycobacterium paratuberculosis ATCC 19698 isolated from bovine assessed as lowest drug level producing inhibition at 10^6 CFU of inoculum by agar counting method; format: functional
# Method in brief: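 ATCC 19698 at 10^6 CFU was exposed to drug (1.0–64.0 μg/ml) in MGIT ParaTB medium at 37°C. Aliquots taken at 3 and 5 days were centrifuged, resuspended in PBS and declumped with glass beads. Serial dilutions were plated in quadruplicate on 7H10/OADC/mycobactin J and counted after 8 weeks. Inhibition is the lowest concentration giving a 2 log10 (99%) CFU reduction.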
# [3] = system: Mycobacterium avium subsp. paratuberculosis; test: Antituberculosis activity against Mycobacterium paratuberculosis ATCC 19698 isolated from bovine assessed as minimum drug level resulting in no detectable growth at 10^6 CFU of inoculum after 56 days by MGIT 960 susceptibility test; format: functional; method in brief: as §1
# [4] = system: Mycobacterium avium subsp. paratuberculosis; test: Antituberculosis activity against Mycobacterium paratuberculosis JTC303 isolated from bovine assessed as minimum drug level required for inhibition by MGIT 960 susceptibility test; format: functional
# Method in brief: (§2)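 10^5 to 10^6 CFU from single-cell suspensions inoculated in duplicate into MGIT ParaTB medium with supplement and egg yolk. Drugs were at final 0.5–64.0 μg/ml, with 128.0 μg/ml added for some strains. Tubes were incubated at 37°C in MGIT 960. Inhibition is the lowest concentration giving a time to detection longer than a drug-free 1:100 inoculum control. Killing is no positive signal through 56 days.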
# [5] = system: Mycobacterium avium subsp. paratuberculosis; test: Antituberculosis activity against Mycobacterium paratuberculosis JTC303 isolated from bovine assessed as minimum drug level required for killing after 56 days by MGIT 960 susceptibility test; format: functional; method in brief: as §2
# [6] = system: Mycobacterium avium subsp. paratuberculosis; test: Antituberculosis activity against Mycobacterium paratuberculosis UCF-4 isolated from Crohn's disease patient assessed as minimum drug level required for inhibition by MGIT 960 susceptibility test; format: functional; method in brief: as §2
# [7] = system: Mycobacterium avium subsp. paratuberculosis; test: Antituberculosis activity against Mycobacterium paratuberculosis UCF-5 isolated from Crohn's disease patient assessed as minimum drug level required for inhibition by MGIT 960 susceptibility test; format: functional; method in brief: as §2
# [8] = system: Mycobacterium avium subsp. paratuberculosis; test: Antituberculosis activity against Mycobacterium paratuberculosis UCF-7 isolated from Crohn's disease patient assessed as minimum drug level required for inhibition by MGIT 960 susceptibility test; format: functional; method in brief: as §2
# [9] = system: Mycobacterium avium subsp. paratuberculosis; test: Antituberculosis activity against Mycobacterium paratuberculosis B213 isolated from bovine assessed as minimum drug level required for killing after 56 days by MGIT 960 susceptibility test; format: functional; method in brief: as §2
# [10] = system: Mycobacterium avium subsp. paratuberculosis; test: Antituberculosis activity against Mycobacterium paratuberculosis B238 isolated from bovine assessed as minimum drug level required for killing after 56 days by MGIT 960 susceptibility test; format: functional; method in brief: as §2
# [11] = system: Mycobacterium avium; test: Antituberculosis activity against Mycobacterium avium ATCC 35712 isolated from chicken assessed as minimum drug level required for inhibition by MGIT 960 susceptibility test; format: functional; method in brief: as §2
# [12] = system: Mycobacterium avium subsp. paratuberculosis; test: Antituberculosis activity against Mycobacterium paratuberculosis UCF-8 isolated from Crohn's disease patient assessed as minimum drug level required for inhibition by MGIT 960 susceptibility test; format: functional; method in brief: as §2
# [13] = system: Mycobacterium avium subsp. paratuberculosis; test: Antituberculosis activity against Mycobacterium paratuberculosis UCF-8 isolated from Crohn's disease patient assessed as minimum drug level required for killing after 56 days by MGIT 960 susceptibility test; format: functional; method in brief: as §2
# [14] = system: Mycobacterium avium subsp. paratuberculosis; test: Antituberculosis activity against Mycobacterium paratuberculosis B244 isolated from bovine assessed as minimum drug level required for inhibition by MGIT 960 susceptibility test; format: functional; method in brief: as §2
# [15] = system: Mycobacterium avium; test: Antituberculosis activity against Mycobacterium avium ATCC 25291 isolated from chicken assessed as minimum drug level required for inhibition by MGIT 960 susceptibility test; format: functional; method in brief: as §2
# [16] = system: Mycobacterium avium; test: Antituberculosis activity against Mycobacterium avium ATCC 25291 isolated from chicken assessed as minimum drug level required for killing within 15 days by MGIT 960 susceptibility test; format: functional
# [17] = system: Mycobacterium avium; test: Antituberculosis activity against Mycobacterium avium 104 isolated from AIDS patient assessed as minimum drug level required for inhibition by MGIT 960 susceptibility test; format: functional; method in brief: as §2
# [18] = system: Mycobacterium avium; test: Antituberculosis activity against Mycobacterium avium 104 isolated from AIDS patient assessed as minimum drug level required for killing within 15 days by MGIT 960 susceptibility test; format: functional
# [19] = system: Mycobacterium avium; test: Antituberculosis activity against Mycobacterium avium JTC48627 isolated from bison fecal sample assessed as minimum drug level required for inhibition by MGIT 960 susceptibility test; format: functional, Feces; method in brief: as §2
# [20] = system: Mycobacterium avium; test: Antituberculosis activity against Mycobacterium avium JTC48627 isolated from bison fecal sample assessed as minimum drug level required for killing within 15 days by MGIT 960 susceptibility test; format: functional, Feces
# [21] = system: Mycobacterium avium; test: Antituberculosis activity against Mycobacterium avium JTC981 isolated from bongo fecal sample assessed as minimum drug level required for inhibition by MGIT 960 susceptibility test; format: functional, Feces; method in brief: as §2
# [22] = system: Mycobacterium avium; test: Antituberculosis activity against Mycobacterium avium JTC981 isolated from bongo fecal sample assessed as minimum drug level required for killing within 15 days by MGIT 960 susceptibility test; format: functional, Feces
# [23] = system: Mycobacterium avium; test: Antituberculosis activity against Mycobacterium avium EPA3 isolated from water assessed as minimum drug level required for killing within 15 days by MGIT 960 susceptibility test; format: functional
# [24] = system: Mycobacterium avium; test: Antituberculosis activity against Mycobacterium avium WSLH1544 isolated from water assessed as minimum drug level required for inhibition by MGIT 960 susceptibility test; format: functional; method in brief: as §2
# [25] = system: Mycolicibacterium phlei; test: Antituberculosis activity against Mycobacterium phlei ATCC 11758 assessed as minimum drug level required for inhibition by MGIT 960 susceptibility test; format: functional
# Method in brief: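 MGIT ParaTB tubes were supplemented with egg yolk and inoculated in duplicate with 10^5 to 10^6 CFU from single-cell suspensions. Thiopurines were dissolved in 0.05 M NaOH in 10 mM PBS and tested at final 0.5 to 64.0 μg/ml, with 128.0 μg/ml added for some strains. Tubes ran at 37°C in the MGIT 960. The value is the lowest concentration giving a time-to-detection longer than a drug-free 1:100 inoculum control.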
# [26] = system: Mycolicibacterium smegmatis; test: Antituberculosis activity against Mycobacterium smegmatis ATCC 14468 assessed as minimum drug level required for killing after 56 days by MGIT 960 susceptibility test; format: functional; method in brief: as §2
# [27] = system: Escherichia coli; test: Antituberculosis activity against Escherichia coli ATCC 25922 clinical isolate assessed as minimum drug level required for killing after 56 days by MGIT 960 susceptibility test; format: functional
# [28] = system: Enterococcus faecalis; test: Antituberculosis activity against Enterococcus faecalis ATCC 29212 isolated from human urine assessed as minimum drug level required for inhibition by MGIT 960 susceptibility test; format: functional
# [29] = system: Mycobacterium avium subsp. paratuberculosis; test: Antituberculosis activity against Mycobacterium paratuberculosis UCF-7 isolated from Crohn's disease patient assessed as colony counts at 2 ug after 12 days by MGIT 960 susceptibility test; format: functional
# [30] = system: Mycobacterium avium subsp. paratuberculosis; test: Antituberculosis activity against Mycobacterium paratuberculosis UCF-7 isolated from Crohn's disease patient assessed as colony counts at 4 ug after 12 days by MGIT 960 susceptibility test; format: functional
structure (smiles),measurement,setting,value
Sc1ncnc2nc[nH]c12 [MERCAPTOPURINE ANHYDROUS],Activity,[1],1 µg/mL
same,Activity,[2],1 µg/mL
same,Activity,[3],32 µg/mL
same,Activity,[4],1 µg/mL
same,Activity,[5],32 µg/mL
same,Activity,[6],2 µg/mL
same,Activity,[7],1 µg/mL
same,Activity,[8],<1 µg/mL
same,Activity,[9],>32 µg/mL
same,Activity,[10],>32 µg/mL
same,Activity,[11],>64 µg/mL
same,Activity,[12],<1 µg/mL
same,Activity,[13],16 µg/mL
same,Activity,[14],4 µg/mL
same,Activity,[15],>64 µg/mL
same,Activity,[16],>64 µg/mL
same,Activity,[17],>64 µg/mL
same,Activity,[18],>64 µg/mL
same,Activity,[19],32 µg/mL
same,Activity,[20],>64 µg/mL
same,Activity,[21],>64 µg/mL
same,Activity,[22],>64 µg/mL
same,Activity,[23],>64 µg/mL
same,Activity,[24],8 µg/mL
same,Activity,[25],1 µg/mL
same,Activity,[26],>128 µg/mL
same,Activity,[27],>128 µg/mL
same,Activity,[28],>128 µg/mL
same,log10CFU/ml,[29],3.87
same,log10CFU/ml,[30],3.19
